Reference: PubChem BioAssay
Unmarked numbers belong to inactive results. Inconclusive results are not listed. Calls of active or inactive are those of the source.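 Rule for the calls, unless noted: active = viability increase at or above a cutoff of the median across tested compounds plus 3 SD (cut at about 8.5% in these data, passing the limit was not always enough); inconclusive = some gains above the cutoff, reason not given; inactive = the rest.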

Experiments:
[1] = OD615 S. cerevisiae growth inhibition, permissive medium, pilot counter-assay, permissive growth control for S. cerevisiae lifespan shortening project (AID 705;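 active = growth inhibition above 25% in both replicates, a cutoff set 3 SD above the mean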); conditions: OD615, 24 h, at 10 µM, hits give high values
How it was run: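 System: Engineered DeaD yeast | Buffer or medium: SC raffinose/galactose permissive medium | Doses: 10 µM single dose, 0.25% DMSO | Times: 24 h exposure, 30 °C | Measured by: OD615 turbidity read | Read-out: Yeast growth inhibition indicated by reduced 24 h OD615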

[2] = Restrictive medium S. cerevisiae growth inhibition, OD615, pilot screen of yeast lifespan reduction project, restrictive growth control (AID 706;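 active = growth inhibition above a set limit, 3 SD over mean compound inhibition, in both replicates, cut at about 43% in these data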;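 note: modified DeaD lifespan yeast strain shifted to restrictive glucose medium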); conditions: OD615, 48 h, at 10 µM, hits give high values
How it was run: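 Assay system: engineered S. cerevisiae DeaD strain; Buffer or medium: CSMM-D glucose medium; Dosing: 10 µM compound, 0.25% DMSO; Times: cell pre-growth 4 h, compound exposure 48 h, 30 °C; Detection: absorbance (optical density) measured at 615 nm.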

[3] = viability gain of MRP-1-high H69AR cells under doxorubicin, pilot screen, MRP-1 activator project, CellTiter-Glo, duplicate (AID 807); conditions: H69AR viability with doxorubicin, CellTiter-Glo luminescence; at 10 µM; hits give high values;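 note: compound pretreatment 18-22 h then 72 h combined with doxorubicin; 0% = doxorubicin alone and 100% = vehicle without doxorubicin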
[4] = growth suppression of beta-catenin knockout HCT116, pilot screen, human colon tumor cells (AID 823;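 active = cell viability at or below a set limit in both duplicate runs, the limit being the all-compound median minus 4 SD, cut at about 23% in these data, passing the limit was not always enough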;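 note: 0% = wells killed by 20 µM Hyamine and 100% = untreated DMSO cell wells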); conditions: CellTiter-Glo, 60 h, at 10 µM, hits give low values
[5] = inhibitors of the yeast RAM network, pilot screen, dse1pr::URA3 reporter, 5-FOA selection (AID 869;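 active = inhibition over a set limit, the all-compound mean plus 3 SD, in both replicate runs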;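 note: 0% = DMSO wells with no growth and 100% = 10 µM 1-NA-PP1 with full growth; RAM network block rescues cells from 5-FOA so hits raise OD615 growth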); conditions: S. cerevisiae dse1pr::URA3 5-FOA growth, OD615, 2 d; at 10 µM; hits give high values; strain carries analog-sensitive mutant Cbk1 kinase
[6] = RAM signaling pathway blockade in yeast – S. cerevisiae, Pdr1DBD-CYC8 efflux-inhibited sensitized strain, primary screen (AID 1298;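 active = RAM network inhibition above 8.4% in each of two replicates, 3 SD over the compound average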;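 note: 0% = DMSO untreated cells without growth and 100% = 10 µM 1-NA-PP1 full growth; higher means more yeast growth rescued from 5-FOA killing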); conditions: S. cerevisiae cbk1-as DSE1-URA3 strain, 5-FOA growth OD615, 2 d; at 50 µM; hits give high values

Structure (SMILES)	growth inhibition [1]	growth inhibition [2]	viability increase [3]	viability [4]	inhibition [5]	RAM network inhibition [6]
Cc1sc(NC(=O)c2ccco2)c(C(c2cccnc2)N2CCN(c3ccc(F)cc3)CC2)c1C (stereo not given)	-8.72%	6.02%	-5.73%	13.3% (active)	1.42%	7.4%
C=C(C)Cn1c(CCNC(=O)C(C)(C)C)nc2ccccc21	-12.7%	6.9%	0.45%	100%	2.33%	1.51%
NC(=O)C1CCN(c2nc(C3CC3)nc3c2nnn3Cc2ccccc2Cl)CC1	-11.9%	-3.43%	-6.11%	84.4%	3.41%	0.99%
COc1ccc(CC(=O)Nc2cc(C)c3c(=O)oc4ccccc4c3n2)cc1	-2.25%	1.88%	-4.14%	75.3%	4.06%	7.11%
CCCCCn1c(CNC(=O)COC)nc2ccccc21	-2.62%	-2.4%	-2.9%	95.4%	0.855%	2.97%
COc1cc2[nH]c(=O)n(CCC(=O)N3CCN(c4cccc(C)c4C)CC3)c(=O)c2cc1OC	2.25%	-5.83%	-5.18%	84.2%	0.615%	5.67%
Cc1cccc(NC(=O)Cn2cnc3c(cnn3-c3ccc(F)cc3)c2=O)c1C	-1.04%	-2.65%	-8.31%	29.6%	0.735%	2.47%
Cc1cc(C)c(C)c(S(=O)(=O)Nc2ccccc2C(=O)NCCCn2ccnc2)c1C	-28%	12.5%	-5.57%	70.2%	0.75%	0.27%
CCN1C(=S)SC(=O)C1=C1C=C(C)OC(C)=C1	-11%	14.9%	-3.02%	91.9%	2.55%	5.1%
CCCn1cc(S(=O)(=O)CC(=O)N2CCc3ccccc32)c2ccccc21	-14.9%	-8.48%	-5.64%	96.9%	4.21%	5.15%
COc1cccc(C(=O)Nc2ccc(-c3nc4ccccc4o3)c(O)c2)c1	-13.4%	-12.1%	-4.28%	30.4%	3.71%	3.99%
O=C(Nc1nn[nH]n1)c1cccc(Oc2ccccc2)c1	-18.5%	8.51%	-0.81%	96.5%	3.22%	7.27%
CC(C)c1nc2sc3c(SCC(=O)NCc4ccco4)ncnc3c2c2c1CCC2	-6.53%	-1.46%	-5.63%	91.7%	1.31%	5.66%
COCc1cc(=O)n2c(-c3ccccc3OC)n[nH]c2n1	-14%	4.39%	-3.36%	92.7%	2.2%	9.13%
OC(COCc1cccs1)CN1CCN(c2ccccn2)CC1 (stereo not given)	-19.5%	-7.78%	-1.3%	101%	2.32%	4.89%
O=C1CC(N2CCN(Cc3ccc4c(c3)OCO4)CC2)C(=O)N1Cc1ccc(N2CCCC2=O)cc1 (stereo not given)	-28.2%	-0.61%	-1.61%	90.3%	2.29%	7.63%
Cn1nnc2c(NCc3ccco3)nccc21	-26%	-1.62%	-4.4%	96.6%	3.05%	0.93%
Nc1ncnc2c1ncn2C1CCC(CO)C(O)C1 (stereo not given)	3.96%	-0.275%	-3.38%	107%	1.32%	3.68%
CC(=O)c1c(C)n(-c2ccc(N(C)C)cc2)c2ccc(OCC(N)=O)cc12	-8.79%	-6.18%	-4.87%	84.8%	2.3%	6.29%
CCC1(C)Cc2c(sc3c2c2ncnn2c2nnc(SCC(=O)NCc4ccco4)n32)CO1 (stereo not given)	-19.2%	-5.88%	-7.33%	58.1%	0.815%	1.87%

Structure (SMILES)	growth inhibition [1]	growth inhibition [2]	viability increase [3]	viability [4]	inhibition [5]	RAM network inhibition [6]
NC(=O)C1CCN(C(=O)CCCCCn2c(=O)[nH]c3ccsc3c2=O)CC1	-14%	-8.6%	-3.22%	96.4%	0.97%	3.54%
Cc1ccccc1Cn1cc(S(=O)(=O)CC(=O)Nc2nccs2)c2ccccc21	-30.2%	6.15%	-5.34%	70.4%	4.8%	8.89%
Cc1ccccc1-c1ccc(Nc2ccc(N3CCOCC3)cc2)nn1	-3.44%	15.8%	-5.91%	81%	0.46%	2.5%
CCOC(=O)CNC(=O)c1cn(C)c(=O)c2cc(OC)c(OC)cc12	-29.2%	-3.25%	-2.81%	86.5%	0.24%	2.87%
COc1cc(-c2nc3cnccn3c2Nc2ccc3c(c2)OCCO3)ccc1O	-15.6%	-2.52%	-7.25%	84.5%	2.98%	11.8%
CCOc1cccc2c1OC1(C)CC2NC(=O)N1c1cccc(Cl)c1 (stereo not given)	-12%	5.29%	-1.53%	99.2%	-0.045%	5.25%
CC1(C)SCC(C(=O)O)N1C=O (stereo not given)	-16%	-6.9%	-0.04%	105%	1.66%	2.9%
COc1ccc(-c2nnc(NC(=O)c3cc(Cl)ccc3Cl)o2)cc1	4.57%	4.36%	-5.58%	35.9%	2.53%	8.05%
CC12COC3(C(=O)Nc4cccnc4)CC1CCC32C (stereo not given)	-5.62%	1.04%	-2.08%	109%	1.51%	2.55%
CCOC(=O)C1=C(N)OC2=C(C(=O)CCC2)C1c1cccnc1 (stereo not given)	-6.66%	4.47%	-2.49%	104%	1.22%	2.44%
CCC(=O)NC(C)c1nc2ccccc2n1C (stereo not given)	-9.66%	-2.13%	-1.61%	102%	1.37%	7.64%
CCOCCCNC(=O)C1CCC(CNS(=O)(=O)c2ccc(F)cc2)CC1 (stereo not given)	-7.63%	6.36%	-2.28%	95.5%	1.19%	7.28%
COc1ccc(-c2cc3ccccc3n2CC(O)CN2CCOCC2)cc1 (stereo not given)	-4.27%	-5.21%	-6.02%	89.7%	0.59%	2.87%
C[C@@H](NC(=O)c1coc(=O)c(Br)c1)c1ccccc1	-24.5%	3.37%	-8.28%	63.7%	3.79%	7.48%
CCC(=O)c1cn(CC(=O)NCC2CCCO2)c2ccccc12 (stereo not given)	0.725%	12.5%	-3.8%	96.7%	2.02%	1.98%
Cc1ccc2nc(NC3=NCN(Cc4ccco4)CN3)nc(C)c2c1	-1.68%	-0.67%	-7.05%	27.2%	-0.585%	-1.94%
CCN(Cc1ccncc1)C(=O)c1cccc(S(=O)(=O)N2CCOCC2)c1	-4.12%	6.31%	-2.89%	99.1%	1.07%	9.82%
CC(=O)NCC(=O)N(c1c(C)n(C)n(-c2ccccc2)c1=O)C1(C(=O)NC2CCCC2)CCCCC1	10%	-0.075%	-0.84%	97.2%	1.13%	-0.72%
COc1ccccc1-c1nc(NC(C)=O)n[nH]1	-12.1%	-8.54%	-4.21%	92.1%	3.42%	5.35%
O=C1C(Cl)=C(Nc2ccccc2O)C(=O)N1c1ccccc1	-42%	-9.91%	-6.15%	81.7%	2.32%	5.61%
